Structures can show the parent of a compound that is named as a salt. Calls of active or inactive are those of the source. No cut-off for these calls is given here.
Legend:
[1] = biological target: T1, Extracellular calcium-sensing receptor (Homo sapiens, UniProt P41180); test: Positive allosteric modulation of calcium sensing receptor by cell based assay; format: functional
T1 sequence (P41180 whole entry): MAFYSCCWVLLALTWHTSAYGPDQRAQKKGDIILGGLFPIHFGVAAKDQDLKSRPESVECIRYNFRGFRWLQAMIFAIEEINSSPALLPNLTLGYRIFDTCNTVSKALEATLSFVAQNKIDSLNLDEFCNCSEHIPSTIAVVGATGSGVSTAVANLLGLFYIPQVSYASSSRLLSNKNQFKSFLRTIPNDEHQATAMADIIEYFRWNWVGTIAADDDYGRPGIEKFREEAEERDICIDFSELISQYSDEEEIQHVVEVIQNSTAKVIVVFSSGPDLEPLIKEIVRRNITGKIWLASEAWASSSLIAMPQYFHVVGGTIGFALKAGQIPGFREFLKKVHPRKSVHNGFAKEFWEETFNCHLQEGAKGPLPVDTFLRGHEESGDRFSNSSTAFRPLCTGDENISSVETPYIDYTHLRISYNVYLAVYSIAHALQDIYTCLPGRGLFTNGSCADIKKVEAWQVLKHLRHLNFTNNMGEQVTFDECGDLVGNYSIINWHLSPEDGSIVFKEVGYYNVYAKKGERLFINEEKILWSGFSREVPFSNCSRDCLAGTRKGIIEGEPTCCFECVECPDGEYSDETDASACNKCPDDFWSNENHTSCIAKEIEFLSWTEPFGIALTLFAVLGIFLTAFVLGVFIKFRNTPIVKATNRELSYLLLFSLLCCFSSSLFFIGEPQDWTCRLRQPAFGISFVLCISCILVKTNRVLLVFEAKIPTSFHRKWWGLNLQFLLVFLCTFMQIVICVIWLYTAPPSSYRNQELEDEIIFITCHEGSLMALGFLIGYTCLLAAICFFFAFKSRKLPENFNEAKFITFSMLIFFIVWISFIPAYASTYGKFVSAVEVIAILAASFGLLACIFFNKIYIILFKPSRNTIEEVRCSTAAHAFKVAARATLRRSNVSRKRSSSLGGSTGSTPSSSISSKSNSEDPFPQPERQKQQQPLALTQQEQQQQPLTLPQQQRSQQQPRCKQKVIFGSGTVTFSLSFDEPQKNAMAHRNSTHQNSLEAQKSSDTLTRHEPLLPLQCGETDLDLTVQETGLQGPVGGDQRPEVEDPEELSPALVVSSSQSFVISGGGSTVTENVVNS
Summary of the method: (§1)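 R-SAT cell-based functional assay; cells kept in DMEM with 0.8 mM MgCl2 and 1.6 mM CaCl2 to raise sensitivity. Means of at least three independent experiments, standard deviation reported.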

[2] = biological target: T2, Extracellular calcium-sensing receptor (Homo sapiens) (UniProt P41180); test: Positive allosteric modulation of calcium sensing receptor by cell based assay relative to control; format: functional; summary of the method: as §1
T2 sequence (whole entry): T1 sequence (P41180 whole entry)

[3] = biological target: T2, Extracellular calcium-sensing receptor (Homo sapiens); test: Positive allosteric modulation of calcium sensing receptor by phosphatidyl inositol hydrolysis assay; format: functional
[4] = biological target: T2, Extracellular calcium-sensing receptor (Homo sapiens); test: Positive allosteric modulation of calcium sensing receptor at 10 nM by cell based assay; format: functional
[5] = biological target: T2, Extracellular calcium-sensing receptor (Homo sapiens); test: Positive allosteric modulation of calcium sensing receptor at 10 nM by cell based assay relative to control; format: functional
Homo sapiens = species on record: Homo sapiens; test: Activation of human GABAB receptor
[6] = biological target: T3, Parathyroid hormone/parathyroid hormone-related peptide receptor (Homo sapiens) (UniProt Q03431); test: Activation of human PTH1 receptor
T3 sequence (whole entry): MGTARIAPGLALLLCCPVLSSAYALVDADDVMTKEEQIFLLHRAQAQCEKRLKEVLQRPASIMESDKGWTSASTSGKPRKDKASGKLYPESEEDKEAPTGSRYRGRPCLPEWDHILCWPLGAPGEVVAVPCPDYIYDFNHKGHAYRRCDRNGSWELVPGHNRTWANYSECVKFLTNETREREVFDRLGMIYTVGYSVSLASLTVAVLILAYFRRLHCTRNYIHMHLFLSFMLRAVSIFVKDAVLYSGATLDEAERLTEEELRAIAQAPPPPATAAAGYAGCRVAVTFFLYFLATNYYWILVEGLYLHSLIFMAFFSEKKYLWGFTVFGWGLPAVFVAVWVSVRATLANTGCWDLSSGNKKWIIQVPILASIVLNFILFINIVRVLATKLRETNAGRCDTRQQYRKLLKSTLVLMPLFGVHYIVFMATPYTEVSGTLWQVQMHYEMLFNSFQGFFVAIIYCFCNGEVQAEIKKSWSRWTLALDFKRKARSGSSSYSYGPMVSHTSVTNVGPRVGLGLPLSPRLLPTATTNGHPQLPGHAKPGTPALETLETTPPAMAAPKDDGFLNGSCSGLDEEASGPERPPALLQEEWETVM

Rattus norvegicus = test: Reduction of parathyroid hormone level in Sprague-Dawley rat at up to 10 mg/kg, sc after 1 hr by ELISA; format: functional, organism-based; design: dose 10 mg/kg
Summary of the method: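 Male Sprague–Dawley rats dosed subcutaneously; blood sampled 1 h post-dose and plasma PTH measured by ELISA.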

[7] = Intrinsic clearance in human liver microsomes; format: ADME, Microsome

SMILES	EC50 [1] [nM]	Efficacy [2] [%]	further results
Cc1ccc([C@](C)(O)c2nc3ccccc3s2)c(C)c1	10	83	Activity [3]: Active
C=C(c1nc2ccccc2s1)c1ccc(C)cc1C			Activity [4]: inactive; Activity [5]: inactive
Cc1ccccc1C(C)(O)c1nc2ccccc2s1 (stereo not given)	251	72	
Cc1cc(C(C)(O)c2nc3ccccc3s2)ccc1F (stereo not given)	158	62	
CC(O)(c1ccc2ccccc2c1)c1nc2ccccc2s1 (stereo not given)	631	53	
Cc1ccc(C(C)(O)c2nc3ccccc3s2)c(C)c1 (stereo not given)	25.1	91	Activity [3]: Active; Activity (Homo sapiens): inactive; Activity [6]: inactive; Activity (Rattus norvegicus): Active; microsomal CLint [7]: 396 µL/min/mg
OC(c1ccccc1)(c1ccc(Cl)c(Cl)c1)c1nc2ccccc2s1 (stereo not given)			Activity [4]: inactive; Activity [5]: inactive
Cc1ccc(C(O)c2nc3ccccc3s2)c(C)c1 (stereo not given)			Activity [4]: inactive; Activity [5]: inactive
CC(O)(c1ccc(Cl)cc1)c1nc2ccccc2s1 (stereo not given)	398	68	microsomal CLint [7]: > 200 µL/min/mg
Cc1cc(Cl)ccc1C(C)(O)c1nc2ccccc2s1 (stereo not given)	31.6	94	

Second part, led by results:

EC50 [1] [nM]	Efficacy [2] [%]	SMILES	further results
3980	26	COc1ccccc1C(C)(O)c1nc2ccccc2s1 (stereo not given)	
316	81	Cc1cc(C)c2c(c1)C(O)(c1nc3ccccc3s1)CCC2 (stereo not given)	
20	115	C[C@@H](NCCCc1cccc(C(F)(F)F)c1)c1cccc2ccccc12 [CINACALCET HYDROCHLORIDE]	
2510	88	Cc1ccc(C(C)c2nc3ccccc3s2)c(C)c1 (stereo not given)	
79.4	79	Cc1ccc([C@@](C)(O)c2nc3ccccc3s2)c(C)c1	Activity [3]: Active
100	82	CC(O)(c1nc2ccccc2s1)c1ccc(Cl)cc1Cl (stereo not given)	microsomal CLint [7]: 66 µL/min/mg
100	62	CC(O)(c1ccc(Cl)c(Cl)c1)c1nc2ccccc2s1 (stereo not given)	
200	76	Cc1ccc(C(O)(c2nc3ccccc3s2)C2CC2)c(C)c1 (stereo not given)	

From ChEMBL document CHEMBL1255510, “Discovery of a class of calcium sensing receptor positive allosteric modulators; 1-(benzothiazol-2-yl)-1-phenylethanols” (Bioorg Med Chem Lett, 2010)
